The species entered for series [1] is Homo sapiens. Kind of series: Association constant for the binding of lactone form to human serum albumin. The class given is functional. In a few lines:
(§1)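 Fluorescence lifetime titration of lactone or carboxylate form (20 μM total drug) with varying HSA. Phase-shift lifetimes measured with 30 MHz modulated excitation, emission taken through a 500-nm long-pass filter. Free fraction computed as (τ − τB)/(τF − τB). K and n obtained by nonlinear least-squares fit to K = [Db]/[Df][aa]^n, where aa is amino acid residues.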

Series [2] can be described thus: Half-life period in human plasma. The class given is ADME. A digest of the protocol:
(§2)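 Drug (1 μM) incubated at 37 °C in human plasma, continuously aerated with blood gas to hold pH 7.6 ± 0.1. Lactone hydrolysis followed by HPLC. t1/2 and equilibrium % lactone fitted to decay profiles by nonlinear least squares. Average of at least three independent kinetic runs.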

The species entered for series [3] is Homo sapiens. Description: % of lactone form at equilibrium in human plasma. The class given is functional. A digest of the protocol: as §2
Series [4] in a line: Half-life period in PBS buffer at 37 C in the absence of human serum albumin. The series is classed as ADME. A digest of the protocol: (§3)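 Lactone-to-carboxylate hydrolysis of drug (1 μM total) in PBS (137 mM NaCl, 3 mM KCl, 8 mM Na2HPO4, 1 mM KH2PO4, pH 7.4) at 37 °C, with or without 20 mg/mL (290 μM) HSA. Monitored by HPLC over time. t1/2 and equilibrium % lactone fitted to decay profiles by nonlinear least squares. Average of at least three independent kinetic runs.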

The species entered for series [5] is Homo sapiens. Kind of series: Association constant for the binding of carboxylate form to human serum albumin. The class given is functional. In a few lines:
as §1

The species named for series [6] is Homo sapiens. Description: % of lactone form at equilibrium in HSA buffer at 37 degree C in the presence of human serum albumin. The series is classed as functional. In a few lines: as §3
Series [7] is filed under the species Homo sapiens. Description: n value for the binding of lactone form to human serum albumin (n value = number of amino acid per binding site). The series is classed as functional. A digest of the protocol: as §1
A short description of series [8]: Half-life period in PBS buffer at 37 degree C in the absence of human serum albumin. The class given is ADME. In a few lines:
as §3

For series [9], the species on record is Homo sapiens. Kind of series: n value for the binding of carboxylate form to human serum albumin (n value = number of amino acid per binding site). The class given is functional. In a few lines: as §1
Series [10] is filed under the species Homo sapiens. Kind of series: % of lactone form at equilibrium in PBS buffer at 37 degree C in the absence of human serum albumin. The class given is functional. In a few lines: as §3
A short description of series [11]: Half-life period in HSA buffer at 37 degree C in the presence of human serum albumin. The class given is ADME. The settings on record: buffer with human serum albumin. A digest of the protocol:
as §3

For series [12], the species on record is Homo sapiens. Kind of series: % of lactone form at equilibrium in PBS buffer at 37 C in the absence of human serum albumin. The class given is functional.
Series [13] in a line: Half-life period in HSA buffer at 37 C in the presence of human serum albumin. The class given is ADME. Conditions: buffer with human serum albumin.
Series [14] is filed under the species Homo sapiens. Kind of series: % of lactone form at equilibrium in HSA buffer at 37 C in the presence of human serum albumin. The class given is functional.

As to `CCc1c2c(nc3ccc(O)cc13)-c1cc3c(c(=O)n1C2)COC(=O)[C@]3(O)CC` [7-ETHYL-10-HYDROXYCAMPTOTHECIN], the K in the series filed under Homo sapiens [1] was 636 1/Maa; in the series listed under Homo sapiens [5], 148 1/Maa. Besides, the figures for the half-life in series [2] and in series [4] were 34.3 min and 19.9 min, respectively. The compound further showed an Activity in the series filed under Homo sapiens [3] of 24%.

Regarding `CC[C@@]1(O)C(=O)OCc2c1cc1n(c2=O)Cc2cc3ccccc3nc2-1` [CAMPTOTHECIN], the Activity was under 0.5% in the series listed under Homo sapiens [6]; 1.8 in the series filed under Homo sapiens [7]; under 0.2% in the series listed under Homo sapiens [3]; 2.3 in the series listed under Homo sapiens [9]; 13% in the series listed under Homo sapiens [10]. The values for the K in the series filed under Homo sapiens [1] and in the series filed under Homo sapiens [5] were 30 1/Maa and 4700 1/Maa, respectively. In addition, the results for the half-life in series [8], in [2] and in series [11] were 16.9 min, 10.6 min and 12.6 min, respectively.

For the compound `CC[C@@]1(O)C(=O)OCc2c1cc1n(c2=O)Cc2cc3cc(O)ccc3nc2-1` [HYDROXYCAMPTOTHECIN], the Activity in the series filed under Homo sapiens [12] is recorded as 16%; in the series filed under Homo sapiens [7] it was 1.7; in the series listed under Homo sapiens [14], 4%; in the series filed under Homo sapiens [3], 6%; in the series filed under Homo sapiens [9] it was 1.7. The K in the series filed under Homo sapiens [1] is 135 1/Maa; in the series filed under Homo sapiens [5] it was 264 1/Maa. Moreover, the half-life was 21.1 min in [13], 18.6 min in series [2] and 22.1 min in series [4].
